The source made the active and inactive calls. The calls are words filed in the database; no cut-off is given here.
Key:
[1] = test system: CD4+ve Th; test: (§1) Induction of mouse ovalbumin specific CD4+ T cell activation assessed as increase in IFN-gamma expression at 1 uM preincubated for 18 hrs with mouse BDMC cells in presence of ovalbumin followed by washout and further coincubated with CD4+ T cells and measured after 72 hrs; format: functional, cell-based
Outline: (§2)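 Supernatants taken after the 72 h coculture of washed BMDCs (18 h pretreatment with 1 μM compound, LPS 1 μg/mL or vehicle, plus OVA 50 μg/mL) with OT-II CD4+ or OT-I CD8+ T cells. Cytokines measured by mouse Th1/Th2/Th17 cytometric bead array. Duplicates of two independent experiments, mean ± SEM.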

[2] = test system: CD8-positive T cell; test: (§3) Induction of mouse ovalbumin specific CD8-positive T cell activation assessed as increase in IL-6 expression at 1 uM preincubated for 18 hrs with mouse BDMC cells in presence of ovalbumin followed by washout and further coincubated with CD4+ T cells and measured after 72 hrs; format: functional, cell-based; outline: as §2
[3] = test system: PBMC; test: Immunostimulatory activity in human PBMC cells assessed as increase in IL-10 production at 1 uM incubated for 18 hrs by flow cytometry analysis; format: functional, cell-based
Outline: (§4)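 PBMCs at 1 × 10^6 cells/mL treated with compound (1 μM), LPS (1 μg/mL) or 0.1% DMSO vehicle; cell-free supernatants collected after 18 h at 37 °C, 5% CO2. Cytokines quantified by human inflammatory cytokine bead array on flow cytometry with recombinant standard curves. Four independent experiments, mean ± SEM.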

[4] = test system: Mus musculus; test: Immuno-adjuvant activity in NIH/OlaHsd mouse assessed as increase in ovalbumin specific IgG production in sera at 50 ug, sc administered on day 0 and as booster dose on day 21 and 28 measured 7 days post last dose by ELISA; format: functional, organism-based; conditions: dose 50.0 µg, time 35.0 day
[5] = test system: PBMC; test: Immunostimulatory activity in human PBMC cells assessed as increase in IL-1beta production at 1 uM incubated for 18 hrs by flow cytometry analysis; format: functional, cell-based; outline: as §4
[6] = test system: RAW-Blue; test: Activation of NF-kappaB transcriptional activity in mouse RAW-Blue cells expressing NOD2 and TLR7 at 1 uM incubated for 18 hrs by quanti-blue/SEAP-based spectrophotometry analysis; format: cell-based; conditions: filed as activator
Outline: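 RAW-Blue cells pretreated 1 h with NOD2 antagonist SG84 (5 μM), TLR7 antagonist M5049 (1 μM), both, or neither, then given compound or 0.1% DMSO vehicle; 18 h at 37 °C, 5% CO2 in growth medium without Normocin/Zeocin. Supernatant mixed with QUANTI-Blue for 2 h at 37 °C, SEAP read at 630 nm. Activity relative to vehicle; three independent experiments, mean ± SEM.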

[7] = test system: PBMC; test: Immunostimulatory activity in human PBMC cells assessed as increase in TNF production at 1 uM incubated for 18 hrs by flow cytometry analysis; format: functional, cell-based; outline: as §4
[8] = test system: PBMC; test: Upregulation of IL-26 gene transcription in human PBMC cells at 1 uM incubated for 18 hrs by KEGG analysis; format: functional, cell-based
Outline: (§5)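 PBMCs from three donors (2 × 10^6 cells/mL) exposed to 1 μM compound or 0.1% DMSO for 18 h at 37 °C. mRNA isolated, amplified, sequenced. DESeq2 differential expression, FDR <0.05 and fold change >2 or <0.5 versus vehicle; gene lists used for Metascape/KEGG enrichment.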

[9] = test system: CD4+ve Th; test: Induction of mouse ovalbumin specific CD4+ T cell activation assessed as increase in TNF expression at 1 uM preincubated for 18 hrs with mouse BDMC cells in presence of ovalbumin followed by washout and further coincubated with CD4+ T cells and measured after 72 hrs; format: functional, cell-based; outline: as §2
[10] = Induction of activation of human CD56+ CD3- NK cells co-cultured with human PBMC cells assessed as increase in CD107a expression at 1 uM incubated for 24 hrs by flow cytometry analysis (reference value: 1.5%); format: functional, Natural killer cell
[11] = test system: PBMC; test: Upregulation of IL-17F gene transcription in human PBMC cells at 1 uM incubated for 18 hrs by KEGG analysis; format: functional, cell-based; outline: as §5
[12] = test system: CD8-positive T cell; test: Induction of mouse ovalbumin specific CD8-positive T cell activation assessed as increase in IL-17A expression at 1 uM preincubated for 18 hrs with mouse BDMC cells in presence of ovalbumin followed by washout and further coincubated with CD4+ T cells and measured after 72 hrs; format: functional, cell-based; outline: as §2
[13] = test system: K562; test: Cytotoxicity against human K562 cells cocultured with human PBMC cells assessed as inhibition of cell proliferation at 0.01 to 1 uM incubated with PBMC cells for 18 hrs followed by co-incubation with K562 cells for 4 hrs by SYTOX blue staining based flow cytometric analysis; format: functional; conditions: dose 0.01-1 µM
Outline: (§6)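 Human PBMCs (Ficoll-isolated, healthy donors) pretreated 18 h in duplicate with compound (1 nM–1 μM) or 0.1% DMSO. CFSE-labelled K562 or MEC1 target cells then added, effector:target 40:1, 4 h at 37 °C. Sytox blue staining, flow cytometry; CFSE+Sytox+ cells counted as dead. Expressed relative to vehicle; three independent experiments, mean ± SEM.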

[14] = test system: PBMC; test: Upregulation of CXCL11 gene transcription in human PBMC cells at 1 uM incubated for 18 hrs by KEGG analysis; format: functional, cell-based; outline: as §5
[15] = test system: PBMC; test: Upregulation of IL12A gene transcription in human PBMC cells at 1 uM incubated for 18 hrs by KEGG analysis; format: functional, cell-based; outline: as §5
[16] = Cytotoxicity against human PBMC cells assessed as reduction in metabolic activity at 10 uM incubated for 18 hrs by MTS assay; format: toxicity, cell-based
Outline: (§7)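 Cells (HEK-Blue NOD2, RAW-Blue or freshly isolated human PBMCs) seeded in duplicate and exposed to 10 μM compound or 0.1% DMSO vehicle for 18 h at 37 °C, 5% CO2. Metabolic activity then measured by CellTiter 96 AQueous One (MTS) assay.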

[17] = test system: CD8-positive T cell; test: Induction of mouse ovalbumin specific CD8-positive T cell activation assessed as increase in IFN-gamma expression at 1 uM preincubated for 18 hrs with mouse BDMC cells in presence of ovalbumin followed by washout and further coincubated […] and measured after 72 hrs; format: functional, cell-based; outline: as §2
[18] = test system: Mus musculus; test: Immuno-adjuvant activity in NIH/OlaHsd mouse assessed as increase in ovalbumin specific Th2 associated IgG1 production in sera at 50 ug, sc administered on day 0 and as booster dose on day 21 and 28 measured 7 days post last dose by ELISA; format: functional, organism-based; conditions: dose 50.0 µg, time 35.0 day
[19] = test system: PBMC; test: Upregulation of CXCL9 gene transcription in human PBMC cells at 1 uM incubated for 18 hrs by KEGG analysis; format: functional, cell-based; outline: as §5
[20] = test system: MEC1; test: Cytotoxicity against human MEC1 cells cocultured with human PBMC cells assessed as inhibition of cell proliferation at 0.01 to 1 uM incubated with PBMC cells for 18 hrs followed by co-incubation with MEC-1 cells for 4 hrs by SYTOX blue staining based flow cytometric analysis; format: functional; conditions: dose 0.01-1 µM; outline: as §6
[21] = Cytotoxicity against HEK-Blue hNOD2 cells assessed as reduction in metabolic activity at 10 uM incubated for 18 hrs by MTS assay; format: toxicity, cell-based; conditions: human, hek-blue hnod2, 18 h; outline: as §7
[22] = test system: PBMC; test: Immunostimulatory activity in human PBMC cells assessed as increase in IL-6 production at 1 uM incubated for 18 hrs by flow cytometry analysis; format: functional, cell-based; outline: as §4
[23] = Induction of activation of human CD56+ CD3- NK cells co-cultured with human PBMC cells assessed as increase in CD69 expression at 1 uM incubated for 24 hrs by flow cytometry analysis (reference value: 2.7%); format: functional, Natural killer cell
[24] = as §1, with “increase in CD25 expression at” for “increase in IFN-gamma expression at”, “72 hrs by flow cytometry analysis (reference value: 10.9%)” for “72 hrs”; format: functional, CD4+ve Th
Outline: (§8)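 C57BL/6 BMDCs (GM-CSF 7 days, >90% CD11c+) pulsed 18 h with 1 μM compound, LPS 1 μg/mL or 0.1% DMSO plus OVA 50 μg/mL, washed. 1 × 10^4 BMDCs cocultured 72 h with 5 × 10^4 CFSE-labelled OT-II CD4+ or OT-I CD8+ T cells. Flow: live Thy1.2+ CD4+ or CD8+ cells scored as CD25+ CFSElow. Duplicates of two experiments.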

[25] = test system: PBMC; test: Upregulation of IL12B gene transcription in human PBMC cells at 1 uM incubated for 18 hrs by KEGG analysis; format: functional, cell-based; outline: as §5
[26] = test system: PBMC; test: Upregulation of Tbx21 gene transcription in human PBMC cells at 1 uM incubated for 18 hrs by KEGG analysis; format: functional, cell-based; outline: as §5
[27] = test system: PBMC; test: Upregulation of IFN-gamma gene transcription in human PBMC cells at 1 uM incubated for 18 hrs by KEGG analysis; format: functional, cell-based; outline: as §5
[28] = test system: CD8-positive T cell; test: Induction of mouse ovalbumin specific CD8-positive T cell activation assessed as increase in TNF expression at 1 uM preincubated for 18 hrs with mouse BDMC cells in presence of ovalbumin followed by washout and further coincubated with CD4+ T cells and measured after 72 hrs; format: functional, cell-based; outline: as §2
[29] = Cytotoxicity against mouse RAW-Blue cells assessed as reduction in metabolic activity at 10 uM incubated for 18 hrs by MTS assay; format: toxicity, cell-based; outline: as §7
[30] = test system: PBMC; test: Upregulation of IL-17A gene transcription in human PBMC cells at 1 uM incubated for 18 hrs by KEGG analysis; format: functional, cell-based; outline: as §5
[31] = test system: PBMC; test: Immunostimulatory activity in human PBMC cells assessed as increase in IL12p70 production at 1 uM incubated for 18 hrs by flow cytometry analysis; format: functional, cell-based; outline: as §4
[32] = test system: Mus musculus; test: Immuno-adjuvant activity in NIH/OlaHsd mouse assessed as increase in ovalbumin specific Th1 associated IgG2a production in sera at 50 ug, sc administered on day 0 and as booster dose on day 21 and 28 measured 7 days post last dose by ELISA; format: functional, organism-based; conditions: dose 50.0 µg, time 35.0 day
[33] = test system: CD4+ve Th; test: Induction of mouse ovalbumin specific CD4+ T cell activation assessed as increase in IL-17A expression at 1 uM preincubated for 18 hrs with mouse BDMC cells in presence of ovalbumin followed by washout and further coincubated with CD4+ T cells and measured after 72 hrs; format: functional, cell-based; outline: as §2
[34] = test system: PBMC; test: Immunostimulatory activity in human PBMC cells assessed as increase in IL-8 production at 1 uM incubated for 18 hrs by flow cytometry analysis; format: functional, cell-based; outline: as §4
[35] = test system: CD4+ve Th; test: Induction of mouse ovalbumin specific CD4+ T cell activation assessed as increase in IL-6 expression at 1 uM preincubated for 18 hrs with mouse BDMC cells in presence of ovalbumin followed by washout and further coincubated with CD4+ T cells and measured after 72 hrs; format: functional, cell-based; outline: as §2
[36] = as §3, with “increase in CD25 expression at” for “increase in IL-6 expression at”, “72 hrs by flow cytometry analysis (reference value: 12.6%)” for “72 hrs”; format: functional; outline: as §8
[37] = Induction of activation of human CD56+ CD3- NK cells co-cultured with human PBMC cells assessed as increase in IFN-gamma expression at 1 uM incubated for 24 hrs by flow cytometry analysis (reference value: 0.04%); format: functional, Natural killer cell
[38] = test system: PBMC; test: Upregulation of IL-22 gene transcription in human PBMC cells at 1 uM incubated for 18 hrs by KEGG analysis; format: functional, cell-based; outline: as §5
[39] = test system: PBMC; test: Upregulation of CXCL10 gene transcription in human PBMC cells at 1 uM incubated for 18 hrs by KEGG analysis; format: functional, cell-based; outline: as §5

CCCCOc1nc(N)c2nc(O)n(Cc3ccc(C(=O)NCCOCCNC(=O)CC[C@@H](NC(=O)[C@@H](NC(=O)CNC(=O)/C=C/c4ccc(O)c(OC)c4)C(C)C)C(=O)OCC)cc3)c2n1
Activity [1]: Active
Activity [2]: Active
Activity [3]: Active
Activity [4]: Active
Activity [5]: Active
Activity [6]: Active
Activity [7]: Active
Activity [8]: Active
Activity [9]: Active
Activity [10]: 4.7%
Activity [11]: Active
Activity [12]: Active
Activity [13]: Active
Activity [14]: Active
Activity [15]: Active
Activity [16]: Non-Toxic
Activity [17]: Active
Activity [18]: Active
Activity [19]: Active
Activity [20]: Active
Activity [21]: Non-Toxic
Activity [22]: Active
Activity [23]: 93%
Activity [24]: 28.9%
Activity [25]: Active
Activity [26]: Active
Activity [27]: Active
Activity [28]: Active
Activity [29]: Non-Toxic
Activity [30]: Active
Activity [31]: Active
Activity [32]: Active
Activity [33]: Active
Activity [34]: Active
Activity [35]: Active
Activity [36]: 54.5%
Activity [37]: 4.5%
Activity [38]: Active
Activity [39]: Active
